Calls of active or inactive are those of the source. The calls are words filed in the database; no cut-off is given here.
Columns and labels:
[1] = molecular target: Intermediate conductance calcium-activated potassium channel protein 4 (Homo sapiens, UniProt O15554); experiment: Inhibition of human cloned IK1 expressed in african green monkey COS7 cells by whole cell patch clamp assay; type: cell-based, COS-7
[2] = molecular target: T1, Potassium voltage-gated channel subfamily A member 3 (Homo sapiens, UniProt P22001); experiment: Inhibition of cloned Kv1.3 channel expressed in mammalian cells by whole cell patch clamp assay; type: cell-based
Method in brief: (§1)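 Whole-cell patch clamp recording, n ≥ 2 individual experiments per compound concentration using different cells. Dose–response curves used four or more concentrations.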

[3] = molecular target: T1, Potassium voltage-gated channel subfamily A member 3; experiment: Inhibition of cloned Kv1.3 channel expressed in mammalian cells at 2 uM by whole cell patch clamp assay; type: cell-based; method in brief: as §1
[4] = molecular target: T1, Potassium voltage-gated channel subfamily A member 3; experiment: Inhibition of cloned Kv1.3 channel expressed in mammalian cells at 20 uM by whole cell patch clamp assay
HaCaT [5] = experiment: Inhibition of human HaCaT cell proliferation after 48 hrs; type: functional, cell-based
Method in brief: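 HaCaT keratinocytes were seeded in KBM/10% FCS and held 24 h at 37 °C. Compounds diluted in KBM/FCS (final 1% DMSO) were added in triplicate and incubated 48 h.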

[6] = Cytotoxicity against human effector memory T cells of PBMC; type: cell-based, T-cell; conditions: effector memory T cells from PBMC, read-out: LD50 (the source's name)
Mus musculus = experiment: Antiinflammatory activity against oxazolone-induced delayed type hypersensitivity in mouse assessed as reduction in ear swelling at 1%, topically applied 30 mins post oxazolone challenge; type: functional; design: scale not given: the % may be the effect or the level left
Method in brief: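 Mouse DTH ear-swelling model with oxazolone sensitization and challenge. A single topical dose at 1% in ethanol–DMSO 4:1 was applied 30 min after challenge. The read-out was ear swelling relative to a vehicle-treated group. Protopic (0.1%) served as positive control. Values are means of n = 5 animals per group.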

[7] = (§2) Cytotoxicity against human HaCaT cells; type: cell-based; conditions: HaCaT cells, read-out: LD50 (the source's name)
[8] = molecular target: T1, Potassium voltage-gated channel subfamily A member 3; experiment: Inhibition of cloned Kv1.3 channel expressed in mammalian cells at 20 uM by whole cell patch clamp assay; type: cell-based; method in brief: as §1
PBMC [9] = experiment: Immunosuppressant activity in human effector memory T cells of PBMC assessed as inhibition of anti-CD3 antibody-induced cell proliferation by ELISA in presence of 5 uM Kv1.3-blocker PAP1; type: functional, cell-based
Method in brief: (§3)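 T_EM fraction of PBMCs stimulated with anti-CD3 antibody; proliferation dose–response curves for one channel blocker were run against a fixed background of a blocker of the other channel (IK-1 blocker, or 5 µM PAP-1 for Kv1.3). The read-out was EC50.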

HaCaT [10] = experiment: Cytotoxicity against human HaCaT cells up to 50 uM; type: cell-based
PBMC [11] = experiment: Immunosuppressant activity in human effector memory T cells of PBMC assessed as inhibition of anti-CD3 antibody-induced cell proliferation by ELISA; type: functional, cell-based
[12] = Cytotoxicity against human effector memory T cells of PBMC up to 50 uM; type: cell-based
HaCaT [13] = experiment: as §2; type: cell-based; conditions: hacat
PBMC [14] = experiment: Immunosuppressant activity in human effector memory T cells of PBMC assessed as inhibition of anti-CD3 antibody-induced cell proliferation by ELISA in presence of 5 uM IK1-blocker 5-(4-Chloro-benzenesulfonyl)-5,6-dihydro-dibenzo[b,d]azepin-7-one; type: functional, cell-based; method in brief: as §3
PBMC [15] = experiment: Immunosuppressant activity in human effector memory T cells of PBMC assessed as inhibition of anti-CD3 antibody-induced cell proliferation by ELISA in presence of 5 uM IK1-blocker TRAM34; type: functional, cell-based; method in brief: as §3
PBMC [16] = experiment: Immunosuppressant activity in human effector memory T cells of PBMC assessed as inhibition of anti-CD3 antibody-induced cell proliferation by ELISA in presence of 5 uM IK1-blocker 5-(Toluene-4-sulfonyl)-5,6-dihydro-dibenzo[b,d]azepin-7-one; type: functional, cell-based; method in brief: as §3
PBMC [17] = experiment: Immunosuppressant activity in human effector memory T cells of PBMC assessed as inhibition of anti-CD3 antibody-induced cell proliferation by ELISA in presence of 16.7 uM IK1-blocker 5-(4-Chloro-benzenesulfonyl)-5,6-dihydro-dibenzo[b,d]azepin-7-one; type: functional, cell-based; method in brief: as §3

T1 sequence (P22001 whole entry): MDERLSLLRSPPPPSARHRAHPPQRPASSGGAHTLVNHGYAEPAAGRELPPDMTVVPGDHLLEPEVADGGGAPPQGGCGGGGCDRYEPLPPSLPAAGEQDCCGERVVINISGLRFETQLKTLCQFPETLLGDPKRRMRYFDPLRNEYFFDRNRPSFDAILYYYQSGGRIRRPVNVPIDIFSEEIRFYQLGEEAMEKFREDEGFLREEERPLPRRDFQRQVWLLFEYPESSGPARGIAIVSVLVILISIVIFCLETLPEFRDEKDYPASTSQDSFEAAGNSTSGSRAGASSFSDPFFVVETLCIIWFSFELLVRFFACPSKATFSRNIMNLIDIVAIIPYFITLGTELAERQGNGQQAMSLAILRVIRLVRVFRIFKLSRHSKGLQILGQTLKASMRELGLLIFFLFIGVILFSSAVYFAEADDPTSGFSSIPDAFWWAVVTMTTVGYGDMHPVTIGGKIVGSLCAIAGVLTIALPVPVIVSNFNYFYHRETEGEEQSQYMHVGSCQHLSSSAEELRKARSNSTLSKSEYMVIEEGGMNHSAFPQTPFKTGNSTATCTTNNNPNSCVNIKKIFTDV
Intermediate conductance calcium-activated potassium channel protein 4, sequence (O15554 whole entry): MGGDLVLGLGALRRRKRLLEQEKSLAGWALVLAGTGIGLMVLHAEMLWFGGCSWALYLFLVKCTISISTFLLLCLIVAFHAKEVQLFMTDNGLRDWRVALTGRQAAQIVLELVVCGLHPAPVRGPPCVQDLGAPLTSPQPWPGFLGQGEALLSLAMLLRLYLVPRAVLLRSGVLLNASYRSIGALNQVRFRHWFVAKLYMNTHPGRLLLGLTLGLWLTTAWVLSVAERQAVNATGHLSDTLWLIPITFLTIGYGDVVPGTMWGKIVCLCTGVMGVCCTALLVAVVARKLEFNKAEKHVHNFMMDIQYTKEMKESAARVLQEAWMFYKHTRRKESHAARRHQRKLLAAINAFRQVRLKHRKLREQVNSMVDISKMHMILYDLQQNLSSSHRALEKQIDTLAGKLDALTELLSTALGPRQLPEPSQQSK

**Q.** With O=C1CN(C(=O)c2cccc(Cl)c2)c2ccccc2-c2ccccc21 as the molecule, how does the IC50 [1] read?
**A.** The IC50 was 1.3 µM.

**Q.** And the IC50 [2]?
**A.** Its IC50 is 3.4 µM.

**Q.** Which inhibition [3] does the source give for O=C(CCc1ccccc1)C1c2ccccc2-c2ccccc2N1C(=O)c1ccco1 (configuration not stated) here?
**A.** The inhibition was 15%.

**Q.** With COc1ccc(C(=O)C2c3ccccc3-c3ccccc3N2C(=O)c2ccco2)cc1 (configuration not stated) as the molecule, how does the inhibition [3] read?
**A.** Its inhibition is 13%.

**Q.** Which inhibition [3] does the source give for O=C(c1ccc2c(c1)OCO2)C1c2ccccc2-c2ccccc2N1C(=O)c1ccco1 (configuration not stated) here?
**A.** Its inhibition is 8%.

**Q.** With CCCC(C)C(=O)N1c2ccccc2-c2ccccc2C1c1cccs1 (configuration not stated) as the molecule, how does the IC50 [2] read?
**A.** Its IC50 is less than 2 µM.

**Q.** And the inhibition [3]?
**A.** Its inhibition is 59%.

**Q.** For O=c1[nH]c2ccccc2c2ccccc12, which inhibition [4] is on record?
**A.** Its inhibition is 12%.

**Q.** With O=C(CCC1CCCC1)C1c2ccccc2-c2ccccc2N1C(=O)c1ccco1 (configuration not stated) as the molecule, how does the inhibition [3] read?
**A.** The inhibition was 11%.

**Q.** Which EC50 (HaCaT [5]) does the source give for Clc1ccccc1C(c1ccccc1)(c1ccccc1)n1ccnc1 [CLOTRIMAZOLE] here?
**A.** The EC50 was 15 µM.

**Q.** And the CC50 [6]?
**A.** Its CC50 is 40 µM.

**Q.** And the IC50 [2]?
**A.** The IC50 was 6 µM.

**Q.** What about the Activity (Mus musculus) of the same molecule?
**A.** The Activity was 20%.

**Q.** What about the CC50 [7] of the same molecule?
**A.** The CC50 was 40 µM.

**Q.** For O=c1c2ccccc2c2ccccc2n1CCn1cccc1, which EC50 (HaCaT [5]) is on record?
**A.** Its EC50 is 2.3 µM.

**Q.** And the inhibition [8]?
**A.** Its inhibition is 57%.

**Q.** What about the inhibition [4] of the same molecule?
**A.** Its inhibition is 57%.

**Q.** What does the source list for Cc1ccc(C(=O)N2CC(=O)c3ccccc3-c3ccccc32)cc1?
**A.** IC50 [1]: 16 µM; IC50 [2]: 4 µM

**Q.** With Cc1ccc(S(=O)(=O)N2CC(=O)c3ccccc3-c3ccccc32)cc1 as the molecule, how does the EC50 (PBMC [9]) read?
**A.** The EC50 was 2.5 µM.

**Q.** And the EC50 (HaCaT [5])?
**A.** The EC50 was 8.4 µM.

**Q.** What about the IC50 [1] of the same molecule?
**A.** Its IC50 is 2.1 µM.

**Q.** What about the Activity (HaCaT [10]) of the same molecule?
**A.** The Activity was “Non-toxic”.

**Q.** What about the Activity (PBMC [11]) of the same molecule?
**A.** Its Activity is “inactive”.

**Q.** What about the Activity [12] of the same molecule?
**A.** Its Activity is “Non-toxic”.

**Q.** And the IC50 [2]?
**A.** The IC50 was 5.8 µM.

**Q.** What about the Activity (Mus musculus) of the same molecule?
**A.** Its Activity is 20%.

**Q.** What about the Activity (HaCaT [13]) of the same molecule?
**A.** The Activity was “Non-toxic”.

**Q.** For O=C1CN(S(=O)(=O)c2ccc([N+](=O)[O-])cc2)c2ccccc2-c2ccccc21, which IC50 [2] is on record?
**A.** The IC50 was greater than 10 µM.

**Q.** Which inhibition [3] does the source give for O=C(O)C(=O)C1c2ccccc2-c2ccccc2N1C(=O)c1ccco1 (configuration not stated) here?
**A.** Its inhibition is 41%.

**Q.** Which IC50 [2] does the source give for CC(=O)N1c2ccccc2-c2ccccc2C1c1c[nH]c2ccccc12 (configuration not stated) here?
**A.** The IC50 was 5 µM.

**Q.** With Clc1ccccc1C(c1ccccc1)(c1ccccc1)n1cccn1 as the molecule, how does the EC50 (PBMC [9]) read?
**A.** Its EC50 is 0.025 µM.

**Q.** What about the EC50 (HaCaT [5]) of the same molecule?
**A.** The EC50 was 40 µM.

**Q.** What about the Activity (PBMC [11]) of the same molecule?
**A.** The Activity was “inactive”.

**Q.** And the IC50 [2]?
**A.** The IC50 was 5 µM.

**Q.** For O=C1CN(S(=O)(=O)c2cccc(Cl)c2)c2ccccc2-c2ccccc21, which IC50 [2] is on record?
**A.** The IC50 was 3.6 µM.

**Q.** For O=C(c1cc(F)ccc1F)N1c2ccccc2-c2ccccc2C1c1cccs1 (configuration not stated), which inhibition [3] is on record?
**A.** Its inhibition is 27%.

**Q.** With O=C(c1ccc[nH]1)C1c2ccccc2-c2ccccc2N1C(=O)c1ccco1 (configuration not stated) as the molecule, how does the inhibition [3] read?
**A.** The inhibition was 15%.

**Q.** For O=C1CN(S(=O)(=O)c2cccs2)c2ccccc2-c2ccccc21, which IC50 [1] is on record?
**A.** The IC50 was 2.4 µM.

**Q.** And the IC50 [2]?
**A.** The IC50 was 13 µM.

**Q.** For COc1cccc(C(=O)C2c3ccccc3-c3ccccc3N2C(=O)c2ccco2)c1 (configuration not stated), which inhibition [3] is on record?
**A.** The inhibition was 30%.

**Q.** Which EC50 (PBMC [14]) does the source give for O=c1ccc2c(OCCCCOc3ccccc3)c3ccoc3cc2o1 here?
**A.** The EC50 was 1.2 µM.

**Q.** And the IC50 [1]?
**A.** Its IC50 is 10 µM.

**Q.** What about the EC50 (PBMC [11]) of the same molecule?
**A.** Its EC50 is 25 µM.

**Q.** What about the EC50 (PBMC [15]) of the same molecule?
**A.** Its EC50 is 0.43 µM.

**Q.** What about the EC50 (PBMC [16]) of the same molecule?
**A.** The EC50 was 0.4 µM.

**Q.** And the EC50 (PBMC [17])?
**A.** The EC50 was 0.5 µM.
